# According to ChEMBL document CHEMBL1125376, “Class III antiarrhythmic activity of novel substituted 4-[(methylsulfonyl)amino]benzamides and sulfonamides” (J Med Chem, 1992):
# Values joined by “and” are separate entries in the source; they are usually repeats but may differ in a detail not shown here. Equal values may be shown once.
# Key:
# Canis familiaris [1] = organism: Canis familiaris; experiment: Effect on the transmembrane potential of dog Purkinje fibers paced at a basic cycle length of stimulation of 300 ms, repolarization time to -60 mV; type: functional; conditions: Canis lupus familiaris; Purkinje fiber
# Procedure, shortened: (§1)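 Purkinje fiber bundles were taken from pentobarbital-anesthetized mongrel dogs. They were superfused at 37.5-38.0 °C with Tyrode's (mM: NaCl 138, KCl 4, CaCl2 2, NaHCO3 24, MgCl2 0.5, Na2HPO4 1.8, dextrose 5) gassed with 95% O2-5% CO2, pH 7.3-7.4. Stimulation used 2.0 ms pulses at twice threshold. Fibers were equilibrated ≥1 h before drug. Action potentials were recorded at 4-6 sites and averaged per fiber.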
# Canis familiaris [2] = organism: Canis familiaris; experiment: Effect on the transmembrane potential of dog Purkinje fibers paced at a basic cycle length of stimulation of 1000 ms, repolarization time to -60 mV; type: functional; conditions: Canis lupus familiaris; Purkinje fiber; procedure, shortened: as §1
# Canis familiaris [3] = experiment: Effect on heart rate, after intravenous administration in open-chest anesthetized dogs at dose of 2.5 mg/kg; type: functional, Canis lupus familiaris
# Canis familiaris [4] = experiment: Effect on atrial effective refractory period, after intravenous administration in open-chest anesthetized dogs at dose of 5.0 mg/kg; type: functional, Canis lupus familiaris, Cardiac atrium
# Canis familiaris [5] = experiment: Effect on atrial conduction time, after intravenous administration in open-chest anesthetized dogs at dose of 2.5 mg/kg; type: functional, Canis lupus familiaris, Cardiac atrium
# Canis familiaris [6] = experiment: Effect on heart rate, after intravenous administration in open-chest anesthetized dogs at dose of 5.0 mg/kg; type: functional, Canis lupus familiaris
# Canis familiaris [7] = experiment: Effect on ventricular conduction time, after intravenous administration in open-chest anesthetized dogs at dose of 2.5 mg/kg; type: functional, Canis lupus familiaris, Cardiac ventricle
# Canis familiaris [8] = experiment: Effect on ventricular conduction time, after intravenous administration in open-chest anesthetized dogs at dose of 5.0 mg/kg; type: functional, Canis lupus familiaris, Cardiac ventricle
# Canis familiaris [9] = experiment: Effect on ventricular effective refractory period, after intravenous administration in open-chest anesthetized dogs at dose of 5.0 mg/kg; type: functional, Canis lupus familiaris, Cardiac ventricle
# Procedure, shortened: (§2)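 Mongrel dogs, pentobarbital-anesthetized (30 mg/kg iv plus 5 mg/kg per h), open chest. Compound given iv. Atrial and ventricular effective refractory periods and conduction times measured during pacing at 300 ms, along with heart rate and mean arterial pressure. Two doses per compound, chosen from dose-response runs. Values are % change from predrug, mean ± SE.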
# Canis familiaris [10] = experiment: Effect on ventricular effective refractory period, after intravenous administration in open-chest anesthetized dogs at dose of 2.5 mg/kg; type: functional, Canis lupus familiaris, Cardiac ventricle; procedure, shortened: as §2
# Canis familiaris [11] = experiment: Effect on atrial effective refractory period, after intravenous administration in open-chest anesthetized dogs at dose of 2.5 mg/kg; type: functional, Canis lupus familiaris, Cardiac atrium
# Canis familiaris [12] = experiment: Effect on mean arterial pressure, after intravenous administration in open-chest anesthetized dogs at dose of 2.5 mg/kg; type: functional, Canis lupus familiaris, Artery
# Canis familiaris [13] = experiment: Effect on atrial conduction time, after intravenous administration in open-chest anesthetized dogs at dose of 5.0 mg/kg; type: functional, Canis lupus familiaris, Cardiac atrium
# Canis familiaris [14] = experiment: Effect on mean arterial pressure, after intravenous administration in open-chest anesthetized dogs at dose of 5.0 mg/kg; type: functional, Canis lupus familiaris, Artery
# [15] = (§3) Maximum rate of depolarization of the upstroke of the action potential at 3 uM
# Procedure, shortened: (§4)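 Purkinje fiber bundles from pentobarbital-anesthetized mongrel dogs, superfused at 37.5-38.0 °C with Tyrode's solution (95% O2-5% CO2, pH 7.3-7.4). Stimulation with 2.0 ms square pulses at 2× threshold. Fibers equilibrated at least 1 h before drug. Action potentials recorded at four to six sites, control vs drug, and averaged per fiber.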
# Canis familiaris [16] = organism: Canis familiaris; experiment: Effect on transmembrane potential of dog Purkinje fibers paced at a basic cycle length of stimulation of 300 ms, repolarization time to -60 mV at 3 uM; type: functional; conditions: Canis lupus familiaris, Purkinje fiber; procedure, shortened: as §1
# Canis familiaris [17] = organism: Canis familiaris; experiment: Effect on the transmembrane potential of dog Purkinje fibers paced at a basic cycle length of stimulation of 300 ms, repolarization time to -60 mV at 0.3 uM concentration; type: functional; conditions: Canis lupus familiaris, Purkinje fiber; procedure, shortened: as §1
# Canis familiaris [18] = organism: Canis familiaris; experiment: Effect on the transmembrane potential of dog Purkinje fibers paced at a basic cycle length of stimulation of 1000 ms, repolarization time to -60 mV at 3 uM; type: functional; conditions: Canis lupus familiaris, Purkinje fiber; procedure, shortened: as §1
# [19] = as §3; procedure, shortened: as §4; remark: listed apart in the source
# Canis familiaris [20] = organism: Canis familiaris; experiment: Effect on the transmembrane potential of dog Purkinje fibers paced at a basic cycle length of stimulation of 1000 ms, repolarization time to -60 mV at 0.3 uM concentration; type: functional; conditions: Canis lupus familiaris, Purkinje fiber; procedure, shortened: as §1
# Canis familiaris [21] = experiment: Prodrug ventricular fibrillation threshold(VFT) in open-chest anesthetized dogs(Control = 8+/-1) at a dose of 2.5 mg/kg iv; type: functional, Canis lupus familiaris, Cardiac ventricle
# Canis familiaris [22] = organism: Canis familiaris; experiment: Effect on the transmembrane potential of dog Purkinje fibers paced at a basic cycle length of stimulation of 1000 ms, repolarization time to -60 mV at 3 uM concentration; type: functional; conditions: Canis lupus familiaris, Purkinje fiber; procedure, shortened: as §1
# Canis familiaris [23] = experiment: Effect on atrial conduction time, after intravenous administration in open-chest anesthetized dogs at dose of 1.0 mg/kg; type: functional, Canis lupus familiaris, Cardiac atrium
# Canis familiaris [24] = experiment: Effect on atrial effective refractory period, after intravenous administration in open-chest anesthetized dogs at dose of 1.0 mg/kg; type: functional, Canis lupus familiaris, Cardiac atrium
# Canis familiaris [25] = experiment: Effect on ventricular conduction time, after intravenous administration in open-chest anesthetized dogs at dose of 1.0 mg/kg; type: functional, Canis lupus familiaris, Cardiac ventricle
# Canis familiaris [26] = organism: Canis familiaris; experiment: Effect on the transmembrane potential of dog Purkinje fibers paced at a basic cycle length of stimulation of 300 ms, repolarization time to -60 mV at 3 uM concentration; type: functional; conditions: Canis lupus familiaris, Purkinje fiber; procedure, shortened: as §1
# Canis familiaris [27] = experiment: Effect on ventricular effective refractory period, after intravenous administration in open-chest anesthetized dogs at dose of 1.0 mg/kg; type: functional, Canis lupus familiaris, Cardiac ventricle; procedure, shortened: as §2
# Canis familiaris [28] = experiment: Effect on heart rate, after intravenous administration in open-chest anesthetized dogs at dose of 1.0 mg/kg; type: functional, Canis lupus familiaris
# Canis familiaris [29] = experiment: Effect on mean arterial pressure, after intravenous administration in open-chest anesthetized dogs at dose of 1.0 mg/kg; type: functional, Canis lupus familiaris, Artery
# Canis familiaris [30] = experiment: Effect on atrial conduction time, after intravenous administration in open-chest anesthetized dogs at dose of 0.1 mg/kg; type: functional, Canis lupus familiaris, Cardiac atrium
# Canis familiaris [31] = experiment: Effect on atrial effective refractory period, after intravenous administration in open-chest anesthetized dogs at dose of 0.1 mg/kg; type: functional, Canis lupus familiaris, Cardiac atrium
# Canis familiaris [32] = organism: Canis familiaris; experiment: Effect on the transmembrane potential of dog Purkinje fibers paced at a basic cycle length of stimulation of 300 ms, repolarization time to -60 mV, at a concentration of 0.3 uM; type: functional; conditions: Canis lupus familiaris, Purkinje fiber; procedure, shortened: as §1
# Canis familiaris [33] = experiment: Effect on ventricular effective refractory period, after intravenous administration in open-chest anesthetized dogs at dose of 0.1 mg/kg; type: functional, Canis lupus familiaris, Cardiac ventricle
# Canis familiaris [34] = organism: Canis familiaris; experiment: Effect on the transmembrane potential of dog Purkinje fibers paced at a basic cycle length of stimulation of 1000 ms, repolarization time to -60 mV, at a concentration of 0.3 uM; type: functional; conditions: Canis lupus familiaris, Purkinje fiber; procedure, shortened: as §1
# Canis familiaris [35] = experiment: Effect on heart rate, after intravenous administration in open-chest anesthetized dogs at dose of 0.1 mg/kg; type: functional, Canis lupus familiaris
# Canis familiaris [36] = experiment: Effect on ventricular conduction time, after intravenous administration in open-chest anesthetized dogs at dose of 0.1 mg/kg; type: functional, Canis lupus familiaris, Cardiac ventricle
# Canis familiaris [37] = experiment: Effect on mean arterial pressure, after intravenous administration in open-chest anesthetized dogs at dose of 0.1 mg/kg; type: functional, Canis lupus familiaris, Artery
compound,measurement,setting,value
CN(CCN(C)S(=O)(=O)c1ccc(NS(C)(=O)=O)cc1)c1ccc2ccccc2n1,APD60,Canis familiaris [1],20
same,APD60,Canis familiaris [2],46
CC(C)NCC(O)c1ccc(NS(C)(=O)=O)cc1 (centres undefined) [SOTALOL],Change,Canis familiaris [3],-27%
same,APD60,Canis familiaris [1],18
same,Change,Canis familiaris [4],57%
same,Change,Canis familiaris [5],-5%
same,Change,Canis familiaris [6],-28%
same,Change,Canis familiaris [7],-1%
same,Change,Canis familiaris [8],-1%
same,Change,Canis familiaris [9],25%
same,Change,Canis familiaris [10],19%
same,Change,Canis familiaris [11],42%
same,Change,Canis familiaris [12],-16%
same,Change,Canis familiaris [13],-7%
same,APD60,Canis familiaris [2],56
same,Change,Canis familiaris [14],-17%
CS(=O)(=O)Nc1ccc(S(=O)(=O)N2CCNc3nc4ccccc4n3CC2)cc1,APD60,Canis familiaris [1],24
same,APD60,Canis familiaris [2],42
CN(CCN(C)S(=O)(=O)c1ccc(NS(C)(=O)=O)cc1)c1nc2ccccc2n1C.Cl,Vmax,[15],11
same,APD60,Canis familiaris [16],40
same,APD60,Canis familiaris [17],24
same,APD60,Canis familiaris [18],57
same,Vmax,[19],13
same,APD60,Canis familiaris [20],46
same,VFT,Canis familiaris [21],8 and 24
CNc1nc2ccccc2n1CCN(C)S(=O)(=O)c1ccc(NS(C)(=O)=O)cc1,APD60,Canis familiaris [1],28
same,APD60,Canis familiaris [2],47
Cl.Cn1c(N2CCN(S(=O)(=O)c3ccc(NS(C)(=O)=O)cc3)CC2)nc2ccccc21,APD60,Canis familiaris [22],57
same,Change,Canis familiaris [23],3%
same,Change,Canis familiaris [4],40%
same,Change,Canis familiaris [24],22%
same,Change,Canis familiaris [6],-37%
same,Change,Canis familiaris [8],2%
same,Change,Canis familiaris [9],25%
same,Change,Canis familiaris [25],-4%
same,APD60,Canis familiaris [26],36
same,Change,Canis familiaris [13],-3%
same,Change,Canis familiaris [27],13%
same,Change,Canis familiaris [28],-17%
same,Change,Canis familiaris [29],2%
same,Change,Canis familiaris [14],3%
CN(CCNS(=O)(=O)c1ccc(NS(C)(=O)=O)cc1)c1nc2ccccc2n1C.Cl,APD60,Canis familiaris [22],50
same,APD60,Canis familiaris [26],16
Cc1cccc(CCN2CCC(C(=O)c3ccc(NS(C)(=O)=O)cc3)CC2)n1,APD60,Canis familiaris [1],21
same,Change,Canis familiaris [23],1%
same,Change,Canis familiaris [30],1%
same,Change,Canis familiaris [24],55%
same,Change,Canis familiaris [31],34%
same,APD60,Canis familiaris [32],27
same,Change,Canis familiaris [33],20%
same,APD60,Canis familiaris [34],74
same,Change,Canis familiaris [35],-18%
same,Change,Canis familiaris [36],-3%
same,Change,Canis familiaris [25],-2%
same,Change,Canis familiaris [27],26%
same,APD60,Canis familiaris [2],53
same,Change,Canis familiaris [28],-25%
same,Change,Canis familiaris [29],-19%
same,Change,Canis familiaris [37],-6%
